One molecule from ChEMBL document CHEMBL2057119, “Small molecules that protect against β-amyloid-induced cytotoxicity by inhibiting aggregation of β-amyloid” (Bioorg Med Chem, 2012) can be followed below.

The source made the active and inactive calls.

What is called inhibition is the share of the control response that was lost under treatment. What is called IC50 is the midpoint of a concentration-inhibition curve.

The target in series [1] is T1, Amyloid-beta precursor protein (Homo sapiens, UniProt P05067). The series can be described thus: Inhibition of amyloid beta (25 to 35)-induced cell death in mouse HT22 cells at 10 uM after 18 hrs by MTT assay. It counts as cell-based. Particulars: HT-22, values are per cent of control. The essentials: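 HT22 cells were plated at 5×10^3 cells/well, serum-starved in plain DMEM for 1 h, and pretreated with compound for 1 h. Aβ(25–35) was prepared as a 10 mM DMSO stock, diluted 10-fold in PBS, and aggregated for 1 h at room temperature. It was then added at a final 25 µM, and cells were incubated for 18 h. Viability was measured by MTT (4 h), then solubilization in DMF/SDS and absorbance at 570/630 nm.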
T1 sequence (P05067 whole entry): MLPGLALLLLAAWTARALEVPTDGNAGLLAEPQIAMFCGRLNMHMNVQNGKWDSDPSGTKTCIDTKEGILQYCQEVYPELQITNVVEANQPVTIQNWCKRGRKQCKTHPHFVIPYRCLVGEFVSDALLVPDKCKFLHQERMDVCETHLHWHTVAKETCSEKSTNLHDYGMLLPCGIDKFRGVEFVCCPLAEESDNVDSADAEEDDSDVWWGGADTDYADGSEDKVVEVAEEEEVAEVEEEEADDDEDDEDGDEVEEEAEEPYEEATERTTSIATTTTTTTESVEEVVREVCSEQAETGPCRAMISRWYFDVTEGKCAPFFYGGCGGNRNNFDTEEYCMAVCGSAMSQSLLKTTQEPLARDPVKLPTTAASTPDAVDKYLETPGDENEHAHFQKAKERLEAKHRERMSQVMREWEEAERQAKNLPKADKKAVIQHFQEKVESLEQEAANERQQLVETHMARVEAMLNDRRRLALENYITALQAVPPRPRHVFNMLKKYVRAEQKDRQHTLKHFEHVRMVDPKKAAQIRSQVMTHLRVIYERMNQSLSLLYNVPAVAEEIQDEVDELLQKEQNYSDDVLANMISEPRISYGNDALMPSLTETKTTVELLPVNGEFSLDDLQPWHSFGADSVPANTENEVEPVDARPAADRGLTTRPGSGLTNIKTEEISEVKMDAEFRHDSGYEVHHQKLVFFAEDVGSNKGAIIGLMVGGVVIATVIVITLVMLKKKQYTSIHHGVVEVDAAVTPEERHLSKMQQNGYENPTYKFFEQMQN
In general terms: Tetrazolium assays rely on reduction of a dye to a coloured formazan, in cell work by metabolically active cells.

For series [2], the target named is T1, Amyloid-beta precursor protein. The series can be described thus: Inhibition of amyloid beta (1 to 42) aggregation at 2 uM after 2 hrs by SDS-PAGE and PICUP technique. The essentials:
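Aβ(1–42) was monomerized in HFIP (0.5 mM), dried, and redissolved in DMSO. It was incubated at 25 µM final in PBS (pH 7.3) with compound at 2 µM final for 2 h at 37 °C. Samples were photo-cross-linked (PICUP) with ammonium persulfate and Ru(bpy)3Cl2 using three 1 s irradiations, quenched, and boiled. Products were resolved on a 10–20% tris-tricine gel and silver-stained.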

The subject of series [3] is Mus musculus. The series can be described thus: Antialzheimer activity in amyloid beta (1 to 42)-challenged ICR mouse assessed as decrease in escape latency at 100 mg/kg, po measured after 7 days by water maze test. It is filed as functional, organism-based. Further details: dose 100 mg/kg. The essentials:
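Male ICR mice were injected ICV with 50 µL of pre-aggregated Aβ(1–42) at 10 nM. Compound was then supplied for 7 days in pellet feed, each pellet containing 3 mg. Water maze training ran on days 3–7, and escape latency was recorded across training sessions. n = 10, mean ± SEM.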

Series [4] concerns Mus musculus. In words: Antialzheimer activity in ICR mouse assessed as reduction in amyloid beta (1 to 42)-induced spontaneous memory loss at 100 mg/kg, po measured after 2 days by object recognition task relative to control. It is filed as functional. Also on record: scale not given: the % may be the effect or the level left. The essentials: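 Male ICR mice received ICV pre-aggregated Aβ(1–42) at 10 nM (50 µL, 2.4 mm depth at bregma), then compound at 100 mg/kg po once daily. Object recognition ran on days 2–3. Exploration was counted as the nose directed at an object within 2 cm and/or touching it, and objects were cleaned to avoid olfactory cues. Preference index = exploration time for new object / total exploration time. n = 10, mean ± SEM.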

The subject of series [5] is Mus musculus. The series can be described thus: Antialzheimer activity in po dosed ICR mouse assessed as reduction in amyloid beta (1 to 42)-induced spontaneous memory loss measured after 2 days by object recognition task relative to control. It counts as functional, organism-based. The essentials:
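ICV pre-aggregated Aβ(1–42) (10 nM, 50 µL) was given to male ICR mice, followed by once-daily oral doses in the 50–200 mg/kg series. The object recognition task ran on days 2–3. Exploration was defined as nose within 2 cm of and/or touching an object. Preference index = new-object exploration time / total exploration time. n = 10, mean ± SEM, t-test.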

Series [6] has as its system Mus musculus. In words: Antialzheimer activity in po dosed ICR mouse assessed as reduction in amyloid beta (1 to 42)-induced spontaneous memory loss measured after 2 days by Y-maze test. It counts as functional, organism-based. Summed up:
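Male ICR mice were injected ICV with 50 µL of Aβ(1–42) (10 nM, aggregated at 37 °C for 6 days). Various oral doses in the 50–200 mg/kg range followed, once daily. On day 2, each mouse moved freely in a three-arm Y-maze for 8 min. An arm entry required all four limbs inside, and spontaneous alternation was derived from the entry sequence. n = 10, mean ± SEM, t-test.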

Series [7] is described as follows: Cytotoxicity against mouse HT22 cells assessed as viability at 10 uM after 18 hrs by MTT assay. It is filed as cell-based, HT-22. Particulars: read-out: Activity. Summed up:
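HT22 murine hippocampal cells were grown in DMEM with 10% FBS at 37 °C, 5% CO2, and plated at 5×10^3 cells/well. They were switched to plain DMEM and serum-starved for 1 h before exposure to compound at 10 µM for 18 h. MTT solution (5 mg/mL) was added for 4 h at 37 °C. Cells were solubilized in 50% DMF/10% SDS (pH 4.7) for 18 h, absorbance was read at 570/630 nm, and % cytotoxicity was calculated.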

The test system of series [8] is Mus musculus. The series can be described thus: Antialzheimer activity in po dosed ICR mouse assessed as increase in amyloid beta (1 to 42)-induced step-through latency measured after 3 days by passive avoidance test. It counts as functional, organism-based. The essentials: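 Male ICR mice received 50 µL of 10 nM Aβ(1–42) ICV at 2.4 mm depth at bregma, after pre-aggregation at 37 °C for 4 days. Oral doses were varied over 50–200 mg/kg, given once daily. Passive avoidance ran on days 3–4 with a 0.25 mA, 3 s training shock. Step-through latency to enter the dark compartment was recorded 24 h after training. n = 10, mean ± SEM, t-test.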

The target of series [9] is T1, Amyloid-beta precursor protein. In words: Inhibition of amyloid beta (1 to 42) fibril formation at 10 uM after 1 hr by ThT spectrofluorometric analysis. The essentials:
(§1)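 ThT diluted to 5 µM in 50 mM glycine buffer was then added. After 10 s of shaking, fluorescence was read at excitation 450 nm and emission 480 nm, as a measure of fibril formation.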

Series [10] shares this target. In words: Inhibition of amyloid beta (1 to 42) fibril formation after 1 hr by ThT spectrofluorometric analysis. Summed up:
as §1

In series [11] the test system is Mus musculus. The series can be described thus: Antialzheimer activity in ICR mouse assessed as increase in amyloid beta (1 to 42)-induced step-through latency at 100 mg/kg, po measured after 3 days by passive avoidance test. It counts as functional. The essentials: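 Male ICR mice got 50 µL of pre-aggregated Aβ(1–42) by ICV injection at 2.4 mm depth at bregma. The peptide was a 250 µM DMSO stock diluted in PBS to 10 nM and aggregated at 37 °C for 4 days. Oral compound was given at 100 mg/kg once daily, with testing on days 3–4. Training used a 0.25 mA, 3 s shock; step-through latency into the dark compartment was measured 24 h later. n = 10, mean ± SEM, t-test.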

Series [12] deals with Mus musculus. The series can be described thus: Antialzheimer activity in ICR mouse assessed as reduction in amyloid beta (1 to 42)-induced spontaneous memory loss at 100 mg/kg, po measured after 2 days by Y-maze test. Also on record: scale not given: the % may be the effect or the level left. It is filed as functional. Summed up:
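Aβ(1–42) at 10 nM in PBS (from a 250 µM DMSO stock) was aggregated at 37 °C for 6 days, then injected ICV (50 µL, 2.4 mm depth at bregma) into male ICR mice. Compound was given at 100 mg/kg po once daily, and the Y-maze test was on day 2. Each mouse explored a three-arm maze freely for 8 min. An entry counted when all four limbs were in an arm; spontaneous alternation was scored as three consecutive different-arm entries. n = 10, mean ± SEM.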

In turn, `COc1ccc(/C=C/c2cc(/C=C/c3ccc(OC)c(O)c3)ncn2)cc1O` came in with a viability, % of control in series [1] of 91.8%. Besides, in [2], the inhibition entry is “Active”. Besides, the result with Mus musculus [3] was Active. Besides, the Activity in the series on Mus musculus [4] is 7%; in the series on Mus musculus [5] it was “Dose-dependent effect”; with Mus musculus [6], “Dose-dependent effect”; in the series with Mus musculus [8], “Dose-dependent effect”; in the series on Mus musculus [12] it was 72%. Moreover, the viability at 18 h, 10 µM in series [7] is 136%. This molecule gave an inhibition in series [9] of 80.9%. The molecule also displayed an IC50 in [10] of 2100 nM. The Time in the series with Mus musculus [11] was 144 s.
